In ChEMBL document CHEMBL4261522, “Discovery of potential antifungal triazoles: design, synthesis, biological evaluation, and preliminary antifungal mechanism exploration” (Medchemcomm, 2017):
≈ marks a conversion by molar mass, not a printed value. Calls of active or inactive are those of the source. The calls are words filed in the database; no cut-off is given here.

Columns and labels:
Aspergillus flavus [1] = assay: Antifungal activity against Aspergillus flavus by two-fold serial dilution method; format: functional
In short: (§1)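 MIC by standard two-fold serial dilution in 96-well microplates following NCCLS guidelines. Strains were supplied by Southwest University School of Pharmaceutical Sciences and Third Military Medical University College of Pharmacy.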

Candida albicans = assay: Antifungal activity against Candida albicans by two-fold serial dilution method; format: functional; in short: as §1
Cyberlindnera jadinii [2] = assay: Antifungal activity against Candida utilis by two-fold serial dilution method; format: functional; details: Williopsis jadinii; in short: as §1
Kregervanrija fluxuum [3] = assay: Antifungal activity against Candida mycoderma by two-fold serial dilution method; format: functional; in short: as §1
Saccharomyces cerevisiae [4] = assay: Antifungal activity against Saccharomyces cerevisiae by two-fold serial dilution method; format: functional; in short: as §1
Aspergillus flavus [5] = assay: Potency index, ratio of fluconazole MIC to compound MIC for Aspergillus flavus by two-fold serial dilution method; format: functional
Aspergillus flavus [6] = assay: Potency index, ratio of miconazole MIC to compound MIC for Aspergillus flavus by two-fold serial dilution method; format: functional
Cyberlindnera jadinii [7] = assay: Potency index, ratio of miconazole MIC to compound MIC for Candida utilis by two-fold serial dilution method; format: functional
Saccharomyces cerevisiae [8] = assay: Potency index, ratio of miconazole MIC to compound MIC for Saccharomyces cerevisiae; format: functional
Calf thymus DNA [9] = assay: Inhibition of neural red dye binding to calf thymus DNA by UV absorption spectral analysis; format: nucleic-acid assay; details: Bos taurus
Calf thymus DNA [10] = assay: Binding affinity to calf thymus DNA assessed as hypochromic effect between compound and DNA by UV absorption spectral analysis; format: nucleic-acid assay; details: Bos taurus
In short: (§2)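 UV absorption of the compound–DNA complex compared with the summed absorbance of free DNA and free compound. A measured value below the sum was read as hypochromism and one above it as hyperchromism.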

Calf thymus DNA [11] = assay: Binding affinity to calf thymus DNA assessed as iodide quenching by measuring Stern-Volmer quenching constant by fluorescence spectral analysis (reference value: 11.6 +/- 0.067 L/mol); format: nucleic-acid assay; details: Bos taurus
In short: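 Fluorescence titration with KI as quencher, 0–12 × 10–3 mol L–1 in 2 × 10–3 mol L–1 steps. Compound at 1.0 × 10–5 mol L–1, alone or with DNA at 2.0 × 10–5 mol L–1. Run at 298 K with excitation at 290 nm. Quenching constant taken from a Stern–Volmer plot of F0/F against KI.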

Calf thymus DNA [12] = assay: Binding affinity to calf thymus DNA by UV absorption spectral analysis; format: nucleic-acid assay; details: Bos taurus
Calf thymus DNA [13] = assay: Binding affinity to calf thymus DNA assessed as hyperchromic effect between compound and DNA by UV absorption spectral analysis; format: nucleic-acid assay; details: Bos taurus; in short: as §2
Kregervanrija fluxuum [14] = assay: Potency index, ratio of miconazole MIC to compound MIC for Candida mycoderma; format: functional

Structure (SMILES)	MIC (Aspergillus flavus [1]) [µg/mL]	MIC (Candida albicans) [µg/mL]	MIC (Cyberlindnera jadinii [2]) [µg/mL]	MIC (Kregervanrija fluxuum [3]) [µg/mL]	MIC (Saccharomyces cerevisiae [4]) [µg/mL]	Ratio (Aspergillus flavus [5])	Ratio (Aspergillus flavus [6])	Ratio (Cyberlindnera jadinii [7])	Ratio (Saccharomyces cerevisiae [8])	inhibition (Calf thymus DNA [9])	Activity (Calf thymus DNA [10])	KSV (Calf thymus DNA [11]) [L/mol]	Activity (Calf thymus DNA [12])	K (Calf thymus DNA [12]) [×10⁴ L/mol]	Activity (Calf thymus DNA [13])	Ratio (Kregervanrija fluxuum [14])
Fc1ccc(C(Cn2cncn2)OCCCCCCOC(Cn2cncn2)c2ccc(F)cc2F)c(F)c1 (stereo unspecified)	256 (≈ 481 µM)	256 (≈ 481 µM)	> 256	256 (≈ 481 µM)	128 (≈ 240 µM)	–	–	–	–	–	–	–	–	–	–	–
Fc1ccc(C(Cn2cncn2)OCc2cccc(Cl)c2)c(F)c1 (stereo unspecified)	32 (≈ 91.5 µM)	16 (≈ 45.7 µM)	8 (≈ 22.9 µM)	16 (≈ 45.7 µM)	16 (≈ 45.7 µM)	–	–	–	–	–	–	–	–	–	–	–
CCCCCCOC(Cn1cncn1)c1ccc(F)cc1F (stereo unspecified)	32 (≈ 103 µM)	64 (≈ 207 µM)	16 (≈ 51.7 µM)	32 (≈ 103 µM)	32 (≈ 103 µM)	–	–	–	–	–	–	–	–	–	–	–
Fc1ccc(C(Cn2cncn2)OCc2ccc(Cl)cc2)c(F)c1 (stereo unspecified)	8 (≈ 22.9 µM)	8 (≈ 22.9 µM)	4 (≈ 11.4 µM)	16 (≈ 45.7 µM)	16 (≈ 45.7 µM)	–	–	–	–	–	–	–	–	–	–	–
Cc1cc(=O)oc2cc(OCCCCOC(Cn3cncn3)c3ccc(F)cc3F)ccc12 (stereo unspecified)	32 (≈ 70.3 µM)	4 (≈ 8.78 µM)	16 (≈ 35.1 µM)	2 (≈ 4.39 µM)	4 (≈ 8.78 µM)	–	–	–	–	–	–	–	–	–	–	–
O=[N+]([O-])c1ccc(COC(Cn2c[n+](Cc3ccc([N+](=O)[O-])cc3)cn2)c2ccc(F)cc2F)cc1.[Cl-] (stereo unspecified)	16	8	32	16	64	–	–	–	–	–	–	–	–	–	–	–
Fc1ccc(C(Cn2cncn2)OCc2ccc(Cl)cc2Cl)c(F)c1 (stereo unspecified)	16 (≈ 41.6 µM)	8 (≈ 20.8 µM)	4 (≈ 10.4 µM)	16 (≈ 41.6 µM)	8 (≈ 20.8 µM)	16	16	–	–	–	–	–	–	–	–	–
Fc1ccc(C(Cn2c[n+](Cc3ccc(Cl)cc3Cl)cn2)OCc2ccc(Cl)cc2Cl)c(F)c1.[Cl-] (stereo unspecified)	32	16	8	32	64	–	–	–	–	–	–	–	–	–	–	–
Fc1ccc(C(Cn2cncn2)OCc2ccccc2Cl)c(F)c1 (stereo unspecified)	16 (≈ 45.7 µM)	8 (≈ 22.9 µM)	8 (≈ 22.9 µM)	8 (≈ 22.9 µM)	16 (≈ 45.7 µM)	–	–	–	–	–	–	–	–	–	–	–
OC(Cn1cncn1)c1ccc(F)cc1F (stereo unspecified)	> 256	128 (≈ 568 µM)	256 (≈ 1140 µM)	256 (≈ 1140 µM)	> 256	–	–	–	–	–	–	–	–	–	–	–
Clc1ccc(COC(Cn2ccnc2)c2ccc(Cl)cc2Cl)c(Cl)c1 (stereo unspecified) [MICONAZOLE]	256 (≈ 615 µM)	4 (≈ 9.61 µM)	16 (≈ 38.4 µM)	8 (≈ 19.2 µM)	32 (≈ 76.9 µM)	–	–	–	–	–	–	–	–	–	–	–
O=[N+]([O-])c1ccc(COC(Cn2cncn2)c2ccc(F)cc2F)cc1 (stereo unspecified)	> 256	> 256	> 256	> 256	> 256	–	–	–	–	–	–	–	–	–	–	–
CCCCOC(Cn1cncn1)c1ccc(F)cc1F (stereo unspecified)	128 (≈ 455 µM)	64 (≈ 228 µM)	8 (≈ 28.4 µM)	64 (≈ 228 µM)	128 (≈ 455 µM)	–	–	2	–	–	–	–	–	–	–	–
Fc1ccc(C(Cn2c[n+](Cc3ccc(Cl)c(Cl)c3)cn2)OCc2ccc(Cl)c(Cl)c2)c(F)c1.[Cl-] (stereo unspecified)	64	32	32	64	16	–	–	–	–	–	–	–	–	–	–	–
Fc1ccc(C(Cn2c[n+](Cc3ccccc3F)cn2)OCc2ccccc2F)c(F)c1.[Cl-] (stereo unspecified)	64	32	32	8	32	–	–	–	–	–	–	–	–	–	–	–
Fc1ccc(C(Cn2cncn2)OCCOC(Cn2cncn2)c2ccc(F)cc2F)c(F)c1 (stereo unspecified)	256 (≈ 537 µM)	64 (≈ 134 µM)	8 (≈ 16.8 µM)	256 (≈ 537 µM)	8 (≈ 16.8 µM)	–	–	–	–	–	–	–	–	–	–	–
Cc1cc(=O)oc2cc(OCCOC(Cn3cncn3)c3ccc(F)cc3F)ccc12 (stereo unspecified)	256 (≈ 599 µM)	128 (≈ 299 µM)	256 (≈ 599 µM)	256 (≈ 599 µM)	128 (≈ 299 µM)	–	–	–	–	–	–	–	–	–	–	–
Fc1ccc(COC(Cn2cncn2)c2ccc(F)cc2F)c(F)c1 (stereo unspecified)	16 (≈ 45.5 µM)	4 (≈ 11.4 µM)	4 (≈ 11.4 µM)	8 (≈ 22.8 µM)	4 (≈ 11.4 µM)	16	16	–	–	–	–	–	–	–	–	–
Fc1ccc(C(Cn2cncn2)OCc2ccc(Cl)c(Cl)c2)c(F)c1 (stereo unspecified)	8 (≈ 20.8 µM)	1 (≈ 2.6 µM)	1 (≈ 2.6 µM)	4 (≈ 10.4 µM)	0.5 (≈ 1.3 µM)	32	32	–	64	Dose-dependent effect	Active	10.7	Dose-dependent effect	1.04	–	–
Fc1ccc(COC(Cn2c[n+](Cc3ccc(F)cc3F)cn2)c2ccc(F)cc2F)c(F)c1.[Cl-] (stereo unspecified)	> 256	> 256	> 256	> 256	128	–	–	–	–	–	–	–	–	–	–	–
Fc1ccc(C(Cn2cncn2)OCc2ccccc2F)c(F)c1 (stereo unspecified)	32 (≈ 96 µM)	0.5 (≈ 1.5 µM)	4 (≈ 12 µM)	2 (≈ 6 µM)	16 (≈ 48 µM)	8	8	–	–	–	–	–	–	–	–	–
Fc1ccc(C(Cn2cncn2)OCCCCOC(Cn2cncn2)c2ccc(F)cc2F)c(F)c1 (stereo unspecified)	64 (≈ 127 µM)	128 (≈ 254 µM)	128 (≈ 254 µM)	128 (≈ 254 µM)	64 (≈ 127 µM)	–	–	–	–	–	–	–	–	–	–	–
CCCCCCCCOC(Cn1cncn1)c1ccc(F)cc1F (stereo unspecified)	128 (≈ 379 µM)	4 (≈ 11.9 µM)	16 (≈ 47.4 µM)	16 (≈ 47.4 µM)	16 (≈ 47.4 µM)	–	–	–	–	–	–	–	–	–	–	–
CCCCCCCCCCCCOC(Cn1cncn1)c1ccc(F)cc1F (stereo unspecified)	128 (≈ 325 µM)	> 256	> 256	> 256	8 (≈ 20.3 µM)	–	–	–	4	–	–	–	–	–	–	–
Cc1cc(=O)oc2cc(OCCCCCCOC(Cn3cncn3)c3ccc(F)cc3F)ccc12 (stereo unspecified)	16 (≈ 33.1 µM)	2 (≈ 4.14 µM)	16 (≈ 33.1 µM)	1 (≈ 2.07 µM)	16 (≈ 33.1 µM)	–	–	–	–	Dose-dependent effect	–	–	Dose-dependent effect	5.06	Active	–
CCCOC(Cn1cncn1)c1ccc(F)cc1F (stereo unspecified)	128 (≈ 479 µM)	4 (≈ 15 µM)	32 (≈ 120 µM)	1 (≈ 3.74 µM)	64 (≈ 239 µM)	–	–	–	–	–	–	–	–	–	–	8
OC(Cn1cncn1)(Cn1cncn1)c1ccc(F)cc1F [FLUCONAZOLE]	256 (≈ 836 µM)	1 (≈ 3.27 µM)	8 (≈ 26.1 µM)	4 (≈ 13.1 µM)	16 (≈ 52.2 µM)	–	–	–	–	–	–	–	–	–	–	–
